Measurements reported in ChEMBL document CHEMBL4364321, “Expedient assembly of Oligo-LacNAcs by a sugar nucleotide regeneration system: Finding the role of tandem LacNAc and sialic acid position towards siglec binding” (Eur J Med Chem, 2019).
Activity calls are given as the source filed them. The calls are words filed in the database; no cut-off is given here.

Legend:
[1] = target: Sialic acid-binding Ig-like lectin 9 (Homo sapiens) (UniProt Q9Y336); assay: Binding affinity to recombinant human Fc-fused siglec-9 by fluorescence based glycan microarray analysis
Sequence of Sialic acid-binding Ig-like lectin 9 (Homo sapiens) (Q9Y336 whole entry, the tested form may be a part): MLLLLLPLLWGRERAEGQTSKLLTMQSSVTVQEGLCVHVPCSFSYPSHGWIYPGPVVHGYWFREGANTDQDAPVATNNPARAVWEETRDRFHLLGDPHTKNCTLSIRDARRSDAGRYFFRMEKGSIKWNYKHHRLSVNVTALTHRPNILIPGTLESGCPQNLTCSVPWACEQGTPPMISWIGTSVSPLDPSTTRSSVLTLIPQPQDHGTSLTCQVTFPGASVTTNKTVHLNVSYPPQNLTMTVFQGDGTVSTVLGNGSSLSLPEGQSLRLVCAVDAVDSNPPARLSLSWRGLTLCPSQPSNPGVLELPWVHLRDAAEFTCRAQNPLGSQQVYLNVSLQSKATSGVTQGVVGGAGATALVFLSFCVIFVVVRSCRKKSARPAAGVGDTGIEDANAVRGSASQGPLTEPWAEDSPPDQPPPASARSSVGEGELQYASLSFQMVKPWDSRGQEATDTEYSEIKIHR
Method in brief: (§1)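 Azidoglycans CuAAC-coupled onto alkyne-modified glass (10% zwitterionic silane mix), five replicate spots each, remaining alkynes capped with azido-ethylene glycol. Slides blocked 0.5 h in 3% BSA/PBS, then probed 1 h at rt with Fc-Siglec (10 µg/mL) premixed 1:1 with Fc-specific anti-human IgG-Cy3 (10 µg/mL) in PBS/0.1% BSA. After PBST washes, Cy3 fluorescence was scanned and averaged over replicates.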

[2] = target: B-cell receptor CD22 (Homo sapiens) (UniProt P20273); assay: Binding affinity to recombinant human Fc-fused siglec-2 by fluorescence based glycan microarray analysis; method in brief: as §1
Sequence of B-cell receptor CD22 (Homo sapiens) (P20273 whole entry, the tested form may be a part): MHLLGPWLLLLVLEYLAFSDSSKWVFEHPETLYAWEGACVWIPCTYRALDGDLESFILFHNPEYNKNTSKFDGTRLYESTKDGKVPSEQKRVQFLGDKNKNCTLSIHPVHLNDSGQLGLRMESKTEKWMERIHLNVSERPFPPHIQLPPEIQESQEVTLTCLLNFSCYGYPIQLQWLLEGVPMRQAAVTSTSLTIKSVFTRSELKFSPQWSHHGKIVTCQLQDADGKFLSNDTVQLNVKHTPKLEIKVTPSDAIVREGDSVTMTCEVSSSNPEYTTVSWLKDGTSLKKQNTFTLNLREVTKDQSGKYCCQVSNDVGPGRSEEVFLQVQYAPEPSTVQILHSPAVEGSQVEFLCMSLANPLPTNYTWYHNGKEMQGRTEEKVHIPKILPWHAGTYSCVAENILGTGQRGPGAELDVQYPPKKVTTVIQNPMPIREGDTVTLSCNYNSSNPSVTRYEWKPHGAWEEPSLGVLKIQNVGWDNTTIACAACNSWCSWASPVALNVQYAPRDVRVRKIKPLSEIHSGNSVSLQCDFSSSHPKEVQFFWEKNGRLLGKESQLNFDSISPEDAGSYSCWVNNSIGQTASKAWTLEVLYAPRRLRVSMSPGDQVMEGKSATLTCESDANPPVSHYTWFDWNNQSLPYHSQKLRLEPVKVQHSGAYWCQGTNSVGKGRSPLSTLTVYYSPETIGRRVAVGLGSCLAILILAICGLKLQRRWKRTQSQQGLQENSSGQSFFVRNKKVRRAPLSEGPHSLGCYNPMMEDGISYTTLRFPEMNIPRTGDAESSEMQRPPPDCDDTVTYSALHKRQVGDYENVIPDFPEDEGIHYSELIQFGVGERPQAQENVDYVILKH

[3] = target: T1, Sialic acid-binding Ig-like lectin 7 (Homo sapiens, UniProt Q9Y286); assay: Binding affinity to recombinant human Fc-fused siglec-7 by fluorescence based glycan microarray analysis; method in brief: as §1
T1 sequence (Q9Y286 whole entry, the tested form may be a part): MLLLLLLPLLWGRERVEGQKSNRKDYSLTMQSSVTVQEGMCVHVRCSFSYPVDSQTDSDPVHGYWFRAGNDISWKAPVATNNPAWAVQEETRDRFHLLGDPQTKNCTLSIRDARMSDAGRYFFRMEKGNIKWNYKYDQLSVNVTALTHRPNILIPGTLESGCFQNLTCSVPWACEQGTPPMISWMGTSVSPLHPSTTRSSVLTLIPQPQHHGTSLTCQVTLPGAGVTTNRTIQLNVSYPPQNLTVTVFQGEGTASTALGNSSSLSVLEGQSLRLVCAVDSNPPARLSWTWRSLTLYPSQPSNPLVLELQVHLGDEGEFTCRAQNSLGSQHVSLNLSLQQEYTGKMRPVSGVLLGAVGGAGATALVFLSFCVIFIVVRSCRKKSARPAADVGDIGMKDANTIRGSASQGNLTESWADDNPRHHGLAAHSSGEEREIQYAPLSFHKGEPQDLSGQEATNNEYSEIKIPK

[4] = target: T2, Sialic acid-binding Ig-like lectin 14 (Homo sapiens) (UniProt Q08ET2); assay: Binding affinity to recombinant human Fc-fused siglec-14 by fluorescence based glycan microarray analysis; method in brief: as §1
T2 sequence (whole entry): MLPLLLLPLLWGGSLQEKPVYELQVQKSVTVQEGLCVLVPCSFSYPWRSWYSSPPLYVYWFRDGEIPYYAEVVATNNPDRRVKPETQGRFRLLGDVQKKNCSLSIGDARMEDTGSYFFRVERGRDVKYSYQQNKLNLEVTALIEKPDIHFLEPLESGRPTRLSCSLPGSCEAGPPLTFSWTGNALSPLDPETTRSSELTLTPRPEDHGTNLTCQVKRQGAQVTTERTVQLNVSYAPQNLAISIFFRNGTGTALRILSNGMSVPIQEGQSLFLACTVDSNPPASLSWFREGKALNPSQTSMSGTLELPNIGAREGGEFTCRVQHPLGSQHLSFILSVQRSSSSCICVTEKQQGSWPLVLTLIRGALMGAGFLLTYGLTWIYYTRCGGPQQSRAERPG

[5] = target: T3, Sialic acid-binding Ig-like lectin 15 (Homo sapiens) (UniProt Q6ZMC9); assay: Binding affinity to recombinant human Fc-fused siglec-15 by fluorescence based glycan microarray analysis; method in brief: as §1
T3 sequence (whole entry): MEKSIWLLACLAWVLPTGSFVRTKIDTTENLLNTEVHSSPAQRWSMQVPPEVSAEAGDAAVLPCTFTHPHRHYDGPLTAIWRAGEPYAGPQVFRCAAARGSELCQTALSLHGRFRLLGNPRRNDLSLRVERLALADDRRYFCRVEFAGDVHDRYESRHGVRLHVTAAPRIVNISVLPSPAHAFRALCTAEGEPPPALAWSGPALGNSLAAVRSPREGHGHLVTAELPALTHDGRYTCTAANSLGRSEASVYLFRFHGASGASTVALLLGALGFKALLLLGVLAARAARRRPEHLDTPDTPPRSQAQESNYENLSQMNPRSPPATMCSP

[6] = target: T1, Sialic acid-binding Ig-like lectin 7; assay: Binding affinity to recombinant human Fc-fused siglec-7 after 1 hr by fluorescence based glycan microarray analysis
Method in brief: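 Surface KD determination on the same glycan microarray. Fc-Siglec-7 was applied at 0.735–588 nM (13 concentrations) for 1 h at rt and washed with PBST, then detected with anti-human IgG-Cy3 (10 µg/mL) for 0.5 h. Fluorescence was plotted against Siglec concentration and fitted to y = Bmax·x/(KD + x).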

[7] = target: T1, Sialic acid-binding Ig-like lectin 7; assay: Binding affinity to recombinant human Fc-fused siglec-7 expressed in CHO cells measured over 180 secs; type: cell-based

SMILES | Activity [1] | Activity [2] | Activity [3] | Activity [4] | Activity [5] | Kd [6] | Kd [7]
CC(=O)N[C@H]1[C@H](OCCCCCCN=[N+]=[N-])O[C@H](CO)[C@@H](O[C@@H]2O[C@H](CO[C@]3(C(=O)O)C[C@H](O)[C@@H](NC(C)=O)[C@H]([C@H](O)[C@H](O)CO)O3)[C@H](O)[C@H](O[C@@H]3O[C@H](CO)[C@@H](O)[C@H](O)[C@H]3NC(C)=O)[C@H]2O)[C@@H]1O | Active | inactive | – | – | – | – | –
CC(=O)N[C@H]1[C@H](OCCCCCCN=[N+]=[N-])O[C@H](CO)[C@@H](O[C@@H]2O[C@H](CO)[C@H](O)[C@H](O[C@]3(C(=O)O)C[C@H](O)[C@@H](NC(C)=O)[C@H]([C@H](O)[C@H](O)CO)O3)[C@H]2O)[C@@H]1O | Active | – | inactive | Active | – | – | –
CC(=O)N[C@H]1[C@H](OCCCCCCN=[N+]=[N-])O[C@H](CO)[C@@H](O[C@@H]2O[C@H](CO)[C@H](O)[C@H](O[C@@H]3O[C@H](CO)[C@@H](O)[C@@H](O[C@@H]4O[C@H](CO[C@]5(C(=O)O)C[C@H](O)[C@@H](NC(C)=O)[C@H]([C@H](O)[C@H](O)CO)O5)[C@H](O)[C@H](O)[C@H]4O)[C@H]3NC(C)=O)[C@H]2O)[C@@H]1O | Active | Active | inactive | – | – | – | –
CC(=O)N[C@H]1[C@H](OCCCCCCN=[N+]=[N-])O[C@H](CO)[C@@H](O[C@@H]2O[C@H](CO)[C@H](O)[C@H](O[C@@H]3O[C@H](CO)[C@@H](O[C@@H]4O[C@H](CO)[C@H](O)[C@H](O[C@]5(C(=O)O)C[C@H](O)[C@@H](NC(C)=O)[C@H]([C@@H](O)[C@@H](CO)O[C@]6(C(=O)O)C[C@H](O)[C@@H](NC(C)=O)[C@H]([C@H](O)[C@H](O)CO)O6)O5)[C@H]4O)[C@H](O)[C@H]3NC(C)=O)[C@H]2O)[C@@H]1O | – | – | inactive | – | – | – | –
CC(=O)N[C@H]1[C@H](OCCCCCCN=[N+]=[N-])O[C@H](CO)[C@@H](O[C@@H]2O[C@H](CO)[C@H](O)[C@H](O[C@]3(C(=O)O)C[C@H](O)[C@@H](NC(C)=O)[C@H]([C@H](O)[C@H](O)CO)O3)[C@H]2O)[C@@H]1O[C@@H]1O[C@@H](C)[C@@H](O)[C@@H](O)[C@@H]1O | Active | – | – | – | – | – | –
CC(=O)N[C@H]1[C@H]([C@H](O)[C@H](O)CO)O[C@@](OC[C@H]2O[C@@H](O[C@H]3[C@H](O)[C@@H](O)[C@H](OCCCCCCN=[N+]=[N-])O[C@@H]3CO)[C@H](O)[C@@H](O[C@]3(C(=O)O)C[C@H](O)[C@@H](NC(C)=O)[C@H]([C@H](O)[C@H](O)CO)O3)[C@H]2O)(C(=O)O)C[C@@H]1O | – | inactive | Active | Active | Active | 0.0268 µM | –
CC(=O)N[C@H]1[C@H](OCCCCCCN=[N+]=[N-])O[C@H](CO)[C@@H](O[C@@H]2O[C@H](CO)[C@H](O)[C@H](O[C@@H]3O[C@H](CO)[C@@H](O)[C@@H](O[C@@H]4O[C@H](CO)[C@H](O)[C@H](O[C@@H]5O[C@H](CO)[C@@H](O)[C@@H](O[C@@H]6O[C@H](CO[C@]7(C(=O)O)C[C@H](O)[C@@H](NC(C)=O)[C@H]([C@H](O)[C@H](O)CO)O7)[C@H](O)[C@H](O)[C@H]6O)[C@H]5NC(C)=O)[C@H]4O)[C@H]3NC(C)=O)[C@H]2O)[C@@H]1O | Active | Active | inactive | – | – | – | –
CC(=O)N[C@H]1[C@H]([C@@H](O)[C@@H](CO)O[C@]2(C(=O)O)C[C@H](O)[C@@H](NC(C)=O)[C@H]([C@H](O)[C@H](O)CO)O2)O[C@@](O[C@H]2[C@@H](O)[C@@H](CO)O[C@@H](O[C@H]3[C@H](O)[C@@H](O)[C@H](OCCCCCCN=[N+]=[N-])O[C@@H]3CO)[C@@H]2O)(C(=O)O)C[C@@H]1O | – | – | – | Active | – | 0.0327 µM | 0.06 µM
CC(=O)N[C@H]1[C@H]([C@@H](O)[C@@H](CO)O[C@]2(C(=O)O)C[C@H](O)[C@@H](NC(C)=O)[C@H]([C@@H](O)[C@@H](CO)O[C@]3(C(=O)O)C[C@H](O)[C@@H](NC(C)=O)[C@H]([C@H](O)[C@H](O)CO)O3)O2)O[C@@](O[C@H]2[C@@H](O)[C@@H](CO)O[C@@H](O[C@H]3[C@H](O)[C@@H](O)[C@H](OCCCCCCN=[N+]=[N-])O[C@@H]3CO)[C@@H]2O)(C(=O)O)C[C@@H]1O | – | – | – | – | – | 0.0487 µM | –
CC(=O)N[C@H]1[C@H](OCCCCCCN=[N+]=[N-])O[C@H](CO)[C@@H](O[C@@H]2O[C@H](CO[C@]3(C(=O)O)C[C@H](O)[C@@H](NC(C)=O)[C@H]([C@H](O)[C@H](O)CO)O3)[C@H](O)[C@H](O[C@]3(C(=O)O)C[C@H](O)[C@@H](NC(C)=O)[C@H]([C@H](O)[C@H](O)CO)O3)[C@H]2O)[C@@H]1O | Active | inactive | Active | Active | Active | 0.0387 µM | –
CC(=O)N[C@H]1[C@H](OCCCCCCN=[N+]=[N-])O[C@H](CO)[C@@H](O[C@@H]2O[C@H](CO)[C@H](O)[C@H](O[C@]3(C(=O)O)C[C@H](O)[C@@H](NC(C)=O)[C@H]([C@@H](O)[C@@H](CO)O[C@]4(C(=O)O)C[C@H](O)[C@@H](NC(C)=O)[C@H]([C@@H](O)[C@@H](CO)O[C@]5(C(=O)O)C[C@H](O)[C@@H](NC(C)=O)[C@H]([C@H](O)[C@H](O)CO)O5)O4)O3)[C@H]2O)[C@@H]1O | – | – | – | – | – | 0.0541 µM | –
CC(=O)N[C@H]1[C@H]([C@H](O)[C@H](O)CO)O[C@@](O[C@H]2[C@@H](O)[C@@H](CO)O[C@@H](O[C@H]3[C@H](O)[C@@H](O)[C@H](OCCCCCCN=[N+]=[N-])O[C@@H]3CO)[C@@H]2O)(C(=O)O)C[C@@H]1O | Active | – | inactive | – | – | – | –
CC(=O)N[C@H]1[C@H](OCCCCCCN=[N+]=[N-])O[C@H](CO)[C@@H](O[C@@H]2O[C@H](CO)[C@H](O)[C@H](O[C@]3(C(=O)O)C[C@H](O)[C@@H](NC(C)=O)[C@H]([C@@H](O)[C@@H](CO)O[C@]4(C(=O)O)C[C@H](O)[C@@H](NC(C)=O)[C@H]([C@H](O)[C@H](O)CO)O4)O3)[C@H]2O)[C@@H]1O | – | – | – | Active | – | 0.0433 µM | –
CC(=O)N[C@H]1[C@H]([C@H](O)[C@H](O)CO)O[C@@](OC[C@H]2O[C@@H](O[C@H]3[C@H](O)[C@@H](O)[C@H](OCCCCCCN=[N+]=[N-])O[C@@H]3CO)[C@H](O)[C@@H](O)[C@H]2O)(C(=O)O)C[C@@H]1O | Active | Active | Active | – | – | – | –
CC(=O)N[C@H]1[C@H](OCCCCCCN=[N+]=[N-])O[C@H](CO)[C@@H](O[C@@H]2O[C@H](CO)[C@H](O)[C@H](O[C@@H]3O[C@H](CO)[C@@H](O)[C@@H](O[C@@H]4O[C@H](CO[C@]5(C(=O)O)C[C@H](O)[C@@H](NC(C)=O)[C@H]([C@H](O)[C@H](O)CO)O5)[C@H](O)[C@H](O[C@]5(C(=O)O)C[C@H](O)[C@@H](NC(C)=O)[C@H]([C@H](O)[C@H](O)CO)O5)[C@H]4O)[C@H]3NC(C)=O)[C@H]2O)[C@@H]1O | – | inactive | – | – | inactive | – | –
